STAT1 act: activators of IFN-gamma induced STAT1 signaling. NIH 3T3 STAT1-luciferase reporter, luminescence; 100% = IFN-gamma alone, no compound. activation (% of control), % at 5.5 µM. hit rate 2.6% among 200,000;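 active means activation above the screen-wide mean activation plus 3 SD, cut at about 130% in these data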;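 further: raw ratio to IFN-gamma control signal so 100% means no change and 0% no light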
FLuc inh counter: Photinus pyralis luciferase inhibition counter-screen; P08659; ATPLite firefly luciferase biochemical luminescence, 10 min; inhibition, % at 10 µM; hit rate 1.5% among 200,000;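 active means inhibition above about 50% when tested at 10 µM, limit read from the data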
Target sequence (P08659 whole entry, looked up): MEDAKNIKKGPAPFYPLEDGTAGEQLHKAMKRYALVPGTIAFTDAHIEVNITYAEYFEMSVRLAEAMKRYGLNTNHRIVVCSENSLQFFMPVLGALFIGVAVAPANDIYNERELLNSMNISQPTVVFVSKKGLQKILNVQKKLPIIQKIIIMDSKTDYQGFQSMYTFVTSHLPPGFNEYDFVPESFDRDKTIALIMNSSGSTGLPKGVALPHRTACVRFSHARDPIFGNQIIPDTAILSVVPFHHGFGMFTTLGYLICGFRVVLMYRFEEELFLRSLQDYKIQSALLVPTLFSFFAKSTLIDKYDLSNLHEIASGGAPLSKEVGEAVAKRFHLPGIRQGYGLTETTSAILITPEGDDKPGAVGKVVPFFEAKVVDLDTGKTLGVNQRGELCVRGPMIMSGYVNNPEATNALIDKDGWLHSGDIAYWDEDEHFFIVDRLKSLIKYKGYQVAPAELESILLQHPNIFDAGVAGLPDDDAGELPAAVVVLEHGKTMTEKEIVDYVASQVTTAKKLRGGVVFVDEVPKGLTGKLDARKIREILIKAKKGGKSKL
FLuc act counter: affects firefly luciferase, flagging false hits in luciferase stimulation screens. ATPlite luciferase biochemical, luminescence, 10 min; 0 = ATP-free wells, 1 = DMSO control. AID 1027. activation factor at 10 µM. P08659. 200,000 tested, under 10 active;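 active means luciferase activation factor, scaled between plate controls, of at least 2 with compound at 10 µM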
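System: luciferase plus luciferin reagent, cell-free; medium: PBS as buffer for the ATP substrate; dosing: test compounds dosed from 2 mM stocks in 100% DMSO; timing: 10 min post-reagent at room temperature; measured by: luminescence measurement of luciferase light output; evaluation: luciferase activation, seen as luminescence increase over controls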
SDO1 yeast rescue: compounds rescuing growth of sdo1-depleted yeast, bone marrow failure model. S. cerevisiae sdo1-depleted JHY4D growth rescue, OD600 30 h; active compounds read high; pdr5 snq2 efflux-pump mutant strain. z-score at 10 µM. hit rate 0.21% among 140,000;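 active means z-score above 3 at both the 24 hr and the 30 hr optical density reads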;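 further: z-score against mean and SD of all compound wells on the same plate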
APP 5'UTR act: APP 5'UTR luciferase reporter activation. hit rate 1% among 190,000. activation, % at 2 µM. SH-SY5Y APP 5'UTR luciferase reporter, luminescence; zero percent = DMSO vehicle wells;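 active means activation above a set limit, based on mean plus 3 SD of controls, cut at about 140% in these data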
NF-kB expr up: raises NF-kB expression in human neuronal cells | NF-kB reporter expression; active compounds read high | fold change at 12.5 µM | hit rate 1.6% among 190,000; in the data active means fold change above about 3.3
SDO1 rescue DR: SDO1-depleted yeast growth rescue confirmation | shares compounds with SDO1 yeast rescue | S. cerevisiae JHY4D (SDO1-depleted) growth rescue, OD600, 30 h; active compounds read high; efflux-deficient strain, SNQ2 and PDR5 mutated | OD recovery (concentration not given with the values) | hit rate 44% among 440 | AID 949;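 active means yeast growth recovered at 30 hours, either rising with dose fitted slope above 0.001 or with average optical density gain above 0.07, some results past the limit were not filed as active; inactive means growth falling with dose or no effect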;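 further: gain in OD600 from 0 h to 30 h averaged across all seven doses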
Numbers without * were called inactive; · = not tested or not shown; ! = a repeat was not active; [ ] = dose if it differs, or a comment. Sampled rows, rich in hits. Any-hit rate of the full collection: about 4.3%.

SMILES	STAT1 act	FLuc inh counter	FLuc act counter	SDO1 yeast rescue	APP 5'UTR act	NF-kB expr up	SDO1 rescue DR
O=C(NC(=S)Nc1ccccc1[N+](=O)[O-])c1ccco1	97	21	0.8	·	-18	1.7	·
CC(C)(C)NC(=O)NC(=O)COC(=O)c1cccc(OC(F)F)c1	110	-2	1	·	-14	0.93	·
CCC(=O)NC(=S)Nc1cccc(NC(=O)CC)c1	96	-2	1	0.75	-7	1.1	·
CCOC(=O)C(C)n1ncn2cccc2c1=O (configuration not stated)	96	0	1	1.5	26	1.2	·
Cc1ccc(NC(=S)N=Nc2c(O)[nH]c3ccccc23)cc1	122	-4	1	·	-28	1.4	·
Cc1cc(O)c(-c2cc(C(=O)Nc3ccc(S(=O)(=O)N4CCOCC4)cc3)[nH]n2)cc1C	99	-2	1	1.6	10	0.38	0.091*
CCCCN(C)CCNC(=O)c1ccc(Cn2c(=S)[nH]c3ccc(Br)cc3c2=O)cc1	104	-2	1	·	7	0.8	·
CC(=O)c1sc(NC(=O)c2cc3c(C)nn(-c4ccccc4)c3s2)nc1C	91	-4	1	4*	-7	1.4	0.11*
CCOC(=O)c1ccc(NC(=S)NNC(=O)C2(C)CC2(Cl)Cl)cc1 (configuration not stated)	103	0	1	0.39	·	1.1	·
Cc1n[nH]c(C)c1S(=O)(=O)N1CCCC(C(=O)Nc2ccc3c(c2)OCCO3)C1 (configuration not stated)	106	-3	1	2.1	-1	0.73	0.094*
O=C(Nc1ccc2c(c1)OCO2)C1CCCN(S(=O)(=O)Cc2ccccc2)C1 (configuration not stated)	109	-3	1	2.4	-6	0.97	0.082*
Cc1cccc2c(SCC(=O)NCC3CCCO3)nc(-c3ccc(F)cc3)nc12 (configuration not stated)	100	-6	1.1	1.8	1	1.2	0.11*
Cc1ccccc1S(=O)(=O)c1c(C)cc(C)n(CC(C)C)c1=O	100	-10	1.1	5.5*	9	1.1	0.11*
O=C(CN1CCN(c2cccc(Cl)c2)CC1)Nc1ccc([N+](=O)[O-])cc1C(=O)Nc1ccccc1F	95	-6	1.1	14*	4	0.46	0.033
Cc1cccc(C(=O)c2c[nH]cc2-c2ccccc2)c1	100	-2	1	-1.2	-1	1.2	·
COc1ccc(NC(=O)CSc2nc(N3CCCCC3)nc(N3CCCCC3)n2)cc1	100	-1	1	1.1	6	0.94	0.084*
COC(=O)c1ccc(NC(=S)NCCCn2ccnc2)cc1	99	-6	1.1	·	-14	1	·
CC(=O)N(C1=C(O)c2ccccc2C(=O)C1=O)C1CCCCC1	97	-4	1	3.1*[12.9 µM]	3	1.1	0.074*
Cc1cc(C)c(-c2c(O)c3c(n(C)c2=O)CC(C)(C)CC3=O)c(C)c1	90	-5	1.1	10*	-2	1.5	0.08*
COC(=O)c1cc(OC)c(OC)cc1NC(=S)N1CCN(C)CC1	83	-3	1	3.1*!	7	0.93	0.05
CCOC(=O)c1sc(-c2ccccc2)cc1NC(=O)Nc1ccccc1	99	3	1	-0.29	3	0.84	·
C#CCNC(=O)C1=C[C@@H](c2csc3ccccc23)C[C@@H](OCc2ccc(CO)cc2)O1	99	-5	1.1	·	26	0.72	·
CCc1cccc(NC(=S)N2CCC(c3ccccc3)C2)c1 (configuration not stated)	126	8	0.9	·	25	1.3	·
COc1ccc(OC)c(-c2c3cc(O)c(=O)cc-3oc3cc(O)c(O)cc23)c1	98	7	0.9	5.7*	-12	0.42	0.063
COC(=O)c1cc(C#N)c(NCc2ccccc2)nc1C	105	-6	1.1	14*	·	1.8	0.087*
SMILES	STAT1 act	FLuc inh counter	FLuc act counter	SDO1 yeast rescue	APP 5'UTR act	NF-kB expr up	SDO1 rescue DR
Cc1ccc(C(=O)Nc2ccc(CC(=O)O)cc2)o1	98	-2	1	0.33	-2	1.1	·
COc1cc(/C=N/Nc2nc(N3CCCC3)nc(N3CCCC3)n2)ccc1O	100	-2	1	-0.45	-1	0.56	·
CCc1ccc(NC(=O)C(=O)NNC(=O)COc2cccc(OC)c2)cc1	109	1	1	-1.1	2	0.96	·
CC1CCC/C(=N\NC(=S)Nc2ccccc2)C1 (configuration not stated)	106	-3	1	1.2	126	0.94	·
CCCCNS(=O)(=O)c1ccc2nc(SCC(=O)Nc3ccccc3Cl)[nH]c2c1	97	-7	1.1	2.2	-3	1.1	0.11*
COC(=O)Nc1ccc(OCC(=O)N2CCOCC2)cc1	105	-1	1	1.1	18	1.1	·
CCOc1cc(/C=N/Nc2cccc(C(=O)O)c2)ccc1OCC(=O)N1CCCCC1	94	1	1	·	31	1.6	·
CC(C)CNC(=S)N(Cc1ccco1)Cc1cc2cc3c(cc2[nH]c1=O)OCCO3	97	-6	1.1	-0.19	-21	0.74	·
Cc1ccc(CN(CC(=O)NC(C)(C)C)C(=O)CNC(=O)c2cccs2)cc1	95	-5	1.1	·	7	0.99	·
O=C(/C=C/c1ccc(S(=O)(=O)NCc2ccco2)cc1)N1CCN(c2ccccc2)CC1	90	-3	1	·	19	0.66	·
CC(C)NC(=O)c1ccccc1NC(=O)CN(c1ccc2c(c1)OCO2)S(C)(=O)=O	93	-6	1.1	3.1*	-2	1.2	0.068
CC(C)c1ccc(/C=N/NC(=O)c2c(Cl)cnn2C)cc1	138*	93*	0.1	5.1*	117	5.2*	0.091*
COc1ccc(CNC(=O)COc2ccc(C)nc2[N+](=O)[O-])cc1	100	-4	1	·	-15	1.1	·
Cc1c(C(=O)NN2CCOCC2)oc2ccccc12	93	0	1	·	7	1.1	·
CCn1ncc(/C=N\NC(=O)COc2ccccc2)c1C	92	6	0.9	0.63	-3	1.1	·
Cc1nn(Cc2ccc(Br)cc2)c(C)c1NC(=O)c1nn(C)cc1Cl	97	4	1	15*	21	1.2	0.05
NC(=O)c1ccccc1-c1nc(-c2ccccc2)no1	113	7	0.9	11*	57	1.8	0.055
COc1ccc(OC)c(/C=C/C(=O)OCC(=O)Nc2cccc(Oc3ccccc3)c2)c1	105	-8	1.1	0.05	-31	1.3	·
COc1ccc(OCC(=O)Nc2nonc2NC(=O)COc2ccc(OC)cc2)cc1	96	38	0.6	·	19	1.2	·
